# Screening data: PubChem BioAssay, several laboratories
# Rows were chosen to be rich in hits. Some 4.2% of all compounds tested hit in one or more screens of this group.
# HDAC3 inhib – HDAC3 deacetylase inhibitors, primary screen, biochemical, fluorescence, cell-free homogeneous. recombinant HDAC3, fluorogenic peptide/trypsin coupled. inhibition, % at 8.3 µM. actives 0.15% (n = 320,000); in the data active = inhibition above about 26%, passing the limit was not always enough
# Target sequence (O15379 whole entry, looked up): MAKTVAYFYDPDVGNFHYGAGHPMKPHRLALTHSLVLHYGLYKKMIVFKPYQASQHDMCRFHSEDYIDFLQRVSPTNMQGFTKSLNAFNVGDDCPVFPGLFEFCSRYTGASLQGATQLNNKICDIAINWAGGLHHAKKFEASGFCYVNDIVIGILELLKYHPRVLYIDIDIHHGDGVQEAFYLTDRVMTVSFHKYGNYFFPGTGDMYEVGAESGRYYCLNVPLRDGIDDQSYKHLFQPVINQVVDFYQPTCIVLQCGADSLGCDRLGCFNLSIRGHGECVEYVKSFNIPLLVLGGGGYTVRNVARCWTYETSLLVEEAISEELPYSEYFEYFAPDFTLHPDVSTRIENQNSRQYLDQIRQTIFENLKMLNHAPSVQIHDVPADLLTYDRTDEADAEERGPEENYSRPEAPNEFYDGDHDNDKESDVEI
# CTSL1 counter – Fasciola hepatica cathepsin L1 inhibitors, primary screen, counter-screen for PFM18AAP inhibitor project, biochemical, QFRET, fluorogenic peptide substrate | recombinant F. hepatica cathepsin L1, Z-Leu-Arg-MCA fluorescence | inhibition, % at 5.96 µM | actives 0.49% (n = 300,000);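 active = inhibition above the mean of all tested compounds plus 3 SD, set per screening campaign, cut at about 17% in these data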;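 note: 0% = plate median of test compound wells and 100% = 1 µM Z-Phe-Ala-diazomethylketone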
# GAA850 FXN act – FXN promoter activators, primary screen, cell-based, luciferase luminescence, HEK293 lucGAA850; HEK293 lucGAA850 FXN promoter luciferase reporter, 24 h; percent of 10 µM SAHA response; activation, % at 6 µM; actives 0.56% (n = 360,000); AID 540364, 2011;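 active = activation above the average of all compounds screened plus 3 SD, cutoff fixed separately per campaign, cut at about 7.5% in these data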;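 note: 0% = DMSO wells and 100% = 10 µM SAHA wells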
# AHR activator – AHR activators, primary screen, cell-based, luminescence, luciferase reporter, human. AID 2796, 2010. Aryl hydrocarbon receptor (Homo sapiens), P35869. actives 2.5% (n = 320,000). activation, % at 5 µM. AHR-responsive luciferase reporter cells; in the data active = activation above about 47%;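 note: 0% = vehicle wells and 100% = reference agonist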
# PfM18AAP inh – PfM18AAP inhibitors, malaria aminopeptidase, primary screen, biochemical, QFRET, recombinant enzyme | M18 aspartyl aminopeptidase (Plasmodium falciparum 3D7) | H-Glu-NHMec fluorogenic cleavage | inhibition, % at 7.35 µM | actives 1.2% (n = 290,000) | AID 1822, 2009;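 active = inhibition above the campaign mean inhibition over all tested compounds plus 3 SD, cut at about 28% in these data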;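 note: 0% = plate median of test compound wells and 100% = 2 mM ZnCl2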
# SENP1 inh – human SENP1 catalytic domain inhibitors, primary screen, biochemical, FRET, uHTS; Sentrin-specific protease 1 (Homo sapiens), Q9P0U3; recombinant SENP1 catalytic domain, CyPet-SUMO1-YPet FRET cleavage; inhibition, % at 10 µM; actives 0.21% (n = 360,000);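 active = inhibition at least 30% at 10 µM, raw YFP signal under a set limit, fluorescence ratio 0.5 to 1.5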;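 note: 0% = enzyme with DMSO and 100% = no enzyme wells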
# Target sequence (Q9P0U3 419-644 limits assumed): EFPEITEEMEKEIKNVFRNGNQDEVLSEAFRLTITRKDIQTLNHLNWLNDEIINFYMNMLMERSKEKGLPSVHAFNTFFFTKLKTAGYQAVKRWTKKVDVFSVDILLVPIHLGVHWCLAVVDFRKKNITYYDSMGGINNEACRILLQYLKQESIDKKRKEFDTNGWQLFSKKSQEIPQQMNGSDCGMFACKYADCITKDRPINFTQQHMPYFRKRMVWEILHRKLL
#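 System: Recombinant human SENP1 catalytic domain, His6-tagged | Incubation: Enzyme reaction for 50 min at room temperature, dark | Medium: Tris pH 8 with BME, BSA, NP40 and catalase | Also added: 25 nM SUMO1 FRET substrate | Compound: 10 µM single point, 0.5% DMSO | Measured by: FRET fluorescence in CFP and YFP emission channels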
# Starred values were filed as active, the others as inactive; ? = inconclusive; / = no result given.
SMILES,HDAC3 inhib,CTSL1 counter,GAA850 FXN act,AHR activator,PfM18AAP inh,SENP1 inh
CCCOC(=O)/C(=C\C=C\c1ccco1)NC(=O)c1ccccc1,8.0,26.2*,5.7,0.2,-3.9,1.9
CC1=C(C(=O)OC(C)C)C(c2cncc(-c3ccc(F)cc3)c2)C(C#N)=C(N)O1 (stereo unspecified),-2.6,18.5*,1.0,1.4,-1.8,-6.4
Cc1ccccc1N=C/C=C1/C=C(c2ccccc2)OC(C)(C)O1,2.2,2.1,-3.4,13.7,-5.4,-26.1
Cc1nc(NC(=O)COC(=O)C2CC3CCCC(C2)C3=O)c(Cl)cc1Cl (stereo unspecified),-1.0,/,1.3,0.9,/,0.0
CC[C@@]1(C(=O)OC)N[C@H](CN(C)S(=O)(=O)c2ccc(C(C)(C)C)cc2)[C@@H]2C(=O)N(C)C(=O)[C@@H]21,/,/,-0.9,-0.2,/,-1.8
O=C(Nc1ccc(Cl)cc1Cl)c1ccc2c(=O)n3c(nc2c1)CCC3,3.0,0.8,5.3,1.1,/,-3.2
CCOC(=O)/C(=C\c1cccc(O)c1)c1nc2sc(C)c(C)c2c(=O)[nH]1,2.5,-0.1,-3.2,-0.1,29.2*,-68.7
CCn1c(-c2ccc(C)cc2)n[nH]c1=S,?,-1.6,-1.0,3.4,11.8,0.9
COc1ccc(N2CCN(c3ccc(NC(=O)/C=C\C(=O)O)cc3)CC2)cc1,-0.7,-0.7,0.4,2.1,31.3*,5.0
COCCN(C(=O)COC(=O)C(C)(C)Oc1ccc(Cl)cc1)c1c(N)n(Cc2ccccc2)c(=O)[nH]c1=O,/,/,-0.6,/,/,1.3
Cc1ccc(S(=O)(=O)NCC(=O)OCC(=O)Nc2cccc(S(=O)(=O)N3CCOCC3)c2)cc1,-3.6,/,-1.2,-0.8,/,1.9
Nc1ccccc1C(=O)N=Nc1[nH]c(N)c2ccccc12,4.5,2.8,2.4,61.2*,16.8,0.4
Cc1cc(C2=CC(=O)C[C@H](c3ccc4c(c3)OCO4)C2)ccc1F,0.8,/,2.5,79.0*,/,-0.1
O=C(CN1CCN(C(=O)C2CCCO2)CC1)Nc1cc(C(F)(F)F)ccc1Cl (stereo unspecified),-0.5,-0.6,1.4,-1.4,-1.6,-1.3
CCc1ccc(S(=O)(=O)/N=C2/C=C(Sc3ncn[nH]3)C(=O)c3ccccc32)cc1,9.8,100.3*,-14.4,39.9,46.5*,6.3
Clc1cccc(Cl)c1C1Nc2cccc3cccc(c23)N1,-2.0,-6.5,-1.8,5.4,3.9,7.3
O=C(Nc1ccccc1C(=O)Nc1ccccc1)c1ccco1,-8.5,3.2,0.7,75.8*,0.1,1.9
COc1ccc(-c2nc(SCC(=O)NC3CCCC3)c(-c3ccc(OC)cc3)[nH]2)cc1,8.3,-2.6,-1.6,48.9*,13.7,-0.7
O=C(Nc1ccc(Br)c(C(F)(F)F)c1)c1ccccc1,13.8,1.3,3.9,50.6*,-1.8,1.7
COc1ccccc1CNC(=O)CSc1ccc(-c2cccc([N+](=O)[O-])c2)nn1,5.7,0.6,1.8,-0.5,0.7,2.3
COC(=O)C(CC(=O)c1ccc(Cl)cc1)c1ccccc1 (stereo unspecified),/,/,0.6,/,/,2.6
COc1ccc2sc3ccccc3c(=O)c2c1,-2.5,1.1,4.0,8.9,2.4,-23.1
Cc1cc(C(=O)N2CCN(S(=O)(=O)c3ccccc3F)CC2)c(C)o1,1.7,-4.5,2.3,6.5,0.3,0.5
O=C(Nc1ccc(F)cc1)c1c(Cl)nc2ccccn12,9.3,0.0,1.4,57.6*,-0.1,0.9
Cc1[nH]nc2c1C(c1ccco1)C(C#N)=C(N)O2 (stereo unspecified),6.3,0.6,-0.7,-1.3,14.0,0.4
SMILES,HDAC3 inhib,CTSL1 counter,GAA850 FXN act,AHR activator,PfM18AAP inh,SENP1 inh
OC(c1cccc(CN2CCCCC2)c1)c1ncc(-c2cccc3ccccc23)[nH]1 (stereo unspecified),/,/,-0.6,/,/,0.7
COc1ccc(Nc2nc(C)cc(C)c2C#N)c(OC)c1,-5.1,-4.7,-0.5,34.0,0.3,-1.5
Cn1nc(C(C)(C)C)cc1C(=O)N1CCCCC1c1cc(C(=O)NCc2ccc(F)cc2)no1 (stereo unspecified),/,/,0.6,/,/,0.5
COCCN1Cc2cccc(C(=O)Nc3cc(OC)ccc3OC)c2C1=O,2.9,-0.1,2.6,47.8*,-0.3,-9.1
CC1(C)Oc2ccc3ccc(=O)oc3c2[C@@H](O)[C@H]1O,-37.5,/,0.6,0.3,/,-1.6
O=[N+]([O-])c1ccc(/C=N/Nc2ccc3ccccc3c2)o1,/,6.0,4.4,75.6*,-1.2,37.9*
CN1CCN(C(=O)c2cc3c(=O)n4ccccc4nc3s2)CC1,-97.9,0.7,1.6,3.9,28.8*,-46.9
Cc1ccc(C(=O)O/N=C(\c2ccccc2)c2ccncc2)cc1,36.0*,-6.3,-0.2,1.4,2.2,5.3
Cc1ccc(-n2nc3ccc(NC(=O)/C=C/c4ccco4)cc3n2)cc1,2.2,0.8,4.4,15.7,-8.5,-105.7
O=C1CC2(CCCC2)C(=O)N1c1ccc(S(=O)(=O)NCC2CC2)cc1Cl,-1.4,2.5,-0.2,-1.9,-19.9,-1.5
O=C1CNC(c2ccccc2)C(c2ccccc2)N1 (stereo unspecified),/,/,0.9,/,/,-0.3
CC(=O)N1c2ccccc2C(=O)C1N1CCCCC1 (stereo unspecified),-1.1,20.9*,0.9,21.7,5.9,-5.5
Cn1nc(-c2ccc(Cl)cc2)c2cc(C(=O)NC3CC3)sc21,-1.7,0.1,-1.9,46.0,-3.1,0.8
COCc1cccc(C2=CC(=O)C[C@H](c3ccc(OC)cc3)C2)c1,-0.3,/,-0.1,3.0,/,0.7
C[C@H]1COc2cc(N(C)CCO)ccc2S(=O)(=O)N1,/,/,/,/,/,2.4
CCCCNC(=O)C(NC(=O)c1cccs1)C(=O)c1ccccc1 (stereo unspecified),/,/,/,/,/,3.0
O=C(CSc1nc2ccccc2s1)NNC(=S)Nc1ccc(Cl)cc1,/,2.8,-0.8,70.6*,12.4,-1.1
O=C(NNC1=Nc2ccccc2SC1)c1ccccc1F,1.7,1.8,-0.1,55.8*,-3.3,0.5
O=C(N=Nc1c(O)n(C2OC(=O)c3ccccc32)c2ccccc12)c1ccco1 (stereo unspecified),1.9,3.0,/,2.1,-13.7,/
COc1ccc(CCN2CC(C(=O)Nc3ccc(S(C)(=O)=O)cc3)CC2=O)cc1OC (stereo unspecified),5.9,-1.1,3.0,1.7,/,0.7
COc1cc(/C=N/N(C)c2ccccc2)cc(Cl)c1O,-5.3,4.0,4.5,52.3*,20.9,-0.5
COc1cccc(C(=O)Nc2ccc3ccccc3c2)c1,-5.8,3.6,2.2,14.7,-8.1,-1.5
COc1c2c(nc3occc13)C(CC=C(C)C)(OC)C(O)CC2 (stereo unspecified),-3.7,5.9,0.7,65.2*,4.7,-0.5
COc1ccccc1N1CCN(S(=O)(=O)c2cn(C)c(=O)n(C)c2=O)CC1,2.9,-1.9,1.1,64.8*,1.4,2.1
